# Runt-SMMHC FRET – inhibitors of human RUNX1 Runt domain binding to CBFb-SMMHC. 220,000 tested, 0.74% active. Cerulean-Runt/Venus-CBFb-SMMHC FRET ratio 530/480, 1 h. inhibition, % at 20 µM. AID 1434;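 active = mean inhibition across duplicate retests at 20 µM reaching about 50%, limit read from the data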;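 also: 0% = DMSO wells and 100% = wells with excess untagged CBFb-SMMHC; inhibitors lower the FRET ratio by blocking Runt binding to CBFb-SMMHC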
# Hck Nef HTS – blocks Nef-activated human Hck kinase; P08631; Recombinant Hck-YEEI plus Nef, Z-Lyte FRET kinase assay; inhibition, % at 20 µM; 220,000 tested, 0.68% active; AID 463187;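 active = Hck-Nef kinase inhibition above about 50%, limit read from the data; inactive = inhibition below that limit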;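 also: 0% = DMSO with Hck plus Nef and 100% = Hck alone without Nef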
# Target sequence (P08631 whole entry, looked up): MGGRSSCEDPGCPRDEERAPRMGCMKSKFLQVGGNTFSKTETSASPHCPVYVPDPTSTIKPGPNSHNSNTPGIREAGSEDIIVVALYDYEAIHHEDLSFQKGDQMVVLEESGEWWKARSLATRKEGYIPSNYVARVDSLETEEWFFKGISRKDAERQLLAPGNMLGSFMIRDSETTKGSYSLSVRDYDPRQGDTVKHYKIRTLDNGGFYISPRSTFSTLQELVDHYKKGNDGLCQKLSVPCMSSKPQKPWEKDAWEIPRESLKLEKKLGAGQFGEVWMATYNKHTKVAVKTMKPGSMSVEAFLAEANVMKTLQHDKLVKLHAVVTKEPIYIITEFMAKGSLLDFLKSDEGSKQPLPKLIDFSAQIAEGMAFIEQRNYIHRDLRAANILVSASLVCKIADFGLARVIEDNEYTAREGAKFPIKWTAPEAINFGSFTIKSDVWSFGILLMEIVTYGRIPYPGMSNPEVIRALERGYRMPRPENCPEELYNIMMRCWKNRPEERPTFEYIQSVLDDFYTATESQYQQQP
# M18AAP inhibitor – PfM18AAP enzyme inhibition; recombinant PfM18AAP, H-Glu-NHMec fluorogenic cleavage; 290,000 tested, 1.2% active; AID 1822; inhibition, % at 7.35 µM;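 active = inhibition above the campaign mean inhibition over all tested compounds plus 3 SD, cut at about 28% in these data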;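 also: 0% = plate median of test compound wells and 100% = 2 mM ZnCl2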
# Runt-CBFb FRET – blocks binding of human RUNX1 Runt domain to CBFb; Q01196+Q13951; Cerulean-Runt/Venus-CBFb FRET ratio 530/480, 1 h; inhibition, % at 20 µM; 220,000 tested, 0.46% active; AID 1496;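 active = inhibition over about 50% at 20 µM in the single-dose screen, limit read from the data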;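 also: 0% = DMSO wells and 100% = excess unlabeled CBFb competitor control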
#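 Assay system: Cerulean-Runt domain / Medium: Tris 50 mM pH 7.5, KCl, K2SO4, 0.01% BSA / Timing: protein complex preformed 1 h, compound exposure 1 h, room temperature, dark / Measured by: FRET, excitation 422 nm, emission at 530 and 480 nm / Evaluation: loss of energy transfer signal / Control set: 5 µM unlabeled CBFb as full-inhibition high control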
# RanGTP-Imp inh – disruptors of Ran-importin-beta complex formation – biochemical, FRET, CFP-Ran, YFP-importin-beta, homogeneous, primary screen; cell-free CFP-Ran/YFP-importin-beta FRET ratio; inhibition, % (concentration not given with the values); 300,000 tested, 1.1% active; AID 2216;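 active = more than half of the replicate wells show a fall in the fluorescence ratio signal beyond about 16%, limit read from the data, passing the limit was not always enough; inconclusive = exactly half of the replicate wells pass the set limit; inactive = fewer than half of replicates pass the limit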;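 also: 0% = DMSO wells and 100% = Ran loaded with GDP instead of GTP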
# RBBP9 inh – human RBBP9 hydrolase inhibition | O75884 | recombinant RBBP9, FP-Rh probe fluorescence polarization | inhibition, % at 7.94 µM | 220,000 tested, 0.2% active;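 active = inhibition above the campaign mean of all tested compounds plus 3 SD, cut at about 14% in these data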;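 also: plate controls were DMSO wells with RBBP9 for no effect and wells lacking RBBP9 protein for full effect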
#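 Controls: DMSO-treated enzyme wells and wells lacking RBBP9 | Material: RBBP9 protein | Technique: Fluorescence polarization | Replication: Single well per compound, no replicates | Buffer or medium: Tris-NaCl-Pluronic buffer, pH 8.0 | Timing: 30 min compound preincubation, 45 min probe labeling, 25 °C | Read-out basis: Percent inhibition from mP, scaled between DMSO and no-protein wells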
# An asterisk follows results filed as active; u = inconclusive; x = no result given. Compounds with a hit are over-represented: about 2.9% of the library has one in this group of screens.
SMILES,Runt-SMMHC FRET,Hck Nef HTS,M18AAP inhibitor,Runt-CBFb FRET,RanGTP-Imp inh,RBBP9 inh
O=C(CC1SC(=O)N(c2ccccc2)C1=O)Nc1ccccc1 (stereo unspecified),5,6,3,4,-10,-4
CCc1ccc(C2=NN(CCC(=O)NC(C)CCc3ccccc3)C(=O)CC2)cc1 (stereo unspecified),-6,21,4,-4,-2,-8
CCC(C)Oc1cc(-c2ccnc(Nc3cccc(Cl)c3)n2)ccn1 (stereo unspecified),0,25,x,3,0,x
COc1ccc(Cl)cc1NC(=O)CSc1nnc(Cc2ccc(C)cc2)c(=O)[nH]1,x,x,x,x,2,x
CCC(=O)NCCCNc1nc2c(C)cccc2cc1C#N,34,44,2,9,41*,-8
CCOC(=O)c1c(NC(=O)CN2CCCCC2)sc2c1CCN(C(=O)OCC)C2,-9,6,2,-12,6,-3
CCOC(=O)N1CCC(NC(=O)c2ccc3c(c2)sc2nc(-c4cccc(OC)c4)cn23)CC1,-3,27,30*,5,4,-26
COC(=O)c1ccc(Oc2c(C(F)(F)F)oc3c(CN4CCN(C)CC4)c(O)ccc3c2=O)cc1,-31,-1,9,-9,39*,-1
CCc1ccc(NC(=O)N2CCCCCC2)cc1,x,x,-4,x,-2,x
COc1ccc(-c2cc(C(F)(F)F)c3c(n2)sc2c(O)cc(=O)[nH]c23)c(OC)c1,-115,-4,11,-12,-42,-2
c1cc2ccc3ccc(CN4CCOCC4)c4ccc(c1)c2c34,10,0,1,x,45*,-3
N=c1c(C(=O)NC2CCCC2)cc2c(=O)n3ccccc3nc2n1C1CCCCC1,x,x,2,x,181*,x
COc1ccc(S(=O)(=O)NCCc2cn3nc(C)c(C)nc3n2)cc1F,x,x,-1,x,17*,x
CCc1ccccc1-n1c(SCC(=O)NC)nnc1-c1ccco1,x,x,1,x,-1,x
CC(C)(C)c1ccc(Cn2nnc3c(=O)[nH]c(C4CCN(C(=O)c5ccco5)CC4)nc32)cc1,x,x,-1,x,4,x
CCCN(CC(=O)Nc1ccccc1C)C(=O)c1ccc2ccccc2n1,x,x,x,x,3,x
CCOC(=O)/C(O)=C(\C#N)c1nc2ccccc2[nH]1,74*,-10,4,33,5,-4
CCN(CC)c1ccc(/C=N/NC(=O)OC)c(O)c1,0,-1,19,6,2,-8
CC1(C)CC(=O)C=C(Nc2ccc(F)cc2F)C1,2,5,3,-2,35*,-8
COc1ccc(S(=O)(=O)N(C)CC(=O)NCCCn2ccnc2)cc1Cl,x,x,7,x,0,x
COc1cc(-c2nc3cnccn3c2Nc2c(C)cccc2C)ccc1O,18,5,12,12,52*,-4
CCOC(=O)c1cnc2c(ccc3ccccc32)c1N,x,x,-3,x,3,x
CN1CCc2c(sc(N)c2C(=O)O)C1,144*,-12,4,75*,50*,2
COc1ccc(NC(=O)CCNS(=O)(=O)c2ccc(Cl)c([N+](=O)[O-])c2)cc1S(N)(=O)=O,x,x,-1,x,-3,x
O=C(O)C1CCN(c2ccc(S(=O)(=O)N3CCC(C(=O)O)CC3)cc2[N+](=O)[O-])CC1,x,x,8,x,7,x
SMILES,Runt-SMMHC FRET,Hck Nef HTS,M18AAP inhibitor,Runt-CBFb FRET,RanGTP-Imp inh,RBBP9 inh
COC(=O)[C@H]1[C@H]2C[C@H]3c4[nH]c5ccccc5c4CCN3C[C@H]2CC[C@@H]1O,x,x,2,x,43*,x
CCOC(=O)c1c(NC(=O)CC)sc2c1CCN(Cc1ccccc1)C2,x,x,6,x,89*,x
CC(=O)Nc1ccc(S(=O)(=O)Nc2nc3ccccc3nc2Sc2nncn2C)cc1,72*,2,1,48,36*,-5
CCCn1nc(NC(=O)c2cccs2)c2cc3ccc(C)cc3nc21,51*,-7,4,25,54*,3
CC(C)NC(=S)NC(=O)c1ccc(Cl)cc1Cl,1,2,-3,1,-4,3
CC(=O)N1CCc2c(sc(NC(=O)c3ccc([N+](=O)[O-])o3)c2C#N)C1,-8,7,7,2,-2,-4
C/C(=C\C=C\c1ccccc1)C(=O)c1c(C)cc(C)[nH]c1=O,3,-8,-2,-2,0,-1
O=C(COc1cccnc1[N+](=O)[O-])c1ccc(Cl)s1,-6,-18,32*,21,0,11
CSCCC(NC(=O)c1ccccc1Cl)C(=O)N1CCN(c2ccccn2)CC1 (stereo unspecified),x,x,-1,x,-2,x
CCCCCCOc1ccc(/C=c2\s/c(=C(/C#N)C(=O)NCc3ccco3)n(-c3ccccc3)c2=O)cc1,8,3,3,-250,27*,1
CN(C)C=Nc1nonc1-c1ccccc1,0,2,3,1,-1,8
O=S1(=O)N=C(N/N=C/c2cccs2)c2ccccc21,x,x,2,x,-6,x
Cc1ccc(C(=O)CN2C(=O)C(=O)N(Cc3ccccc3)C2=O)cc1,0,6,3,-2,u,-1
CC(C)OCCCn1c(=NC(=O)c2ccncc2)c(C#N)cc2c(=O)n3ccccc3nc21,46,109*,-2,10,57*,2
COc1ccc(C2=NN(c3ccc(C=O)cc3)C(c3ccccc3)C2)cc1 (stereo unspecified),x,x,-2,x,31*,x
COc1ccc(/C=N/NC(=O)C(=O)/C=C2\NC3(CCCC3)Cc3ccccc32)cc1,-4,3,8,-1,-2,-8
CCOC(=O)C1CCCN(C(=O)Cn2ncc3c([nH]c4ccccc43)c2=O)C1 (stereo unspecified),x,x,1,x,3,x
COc1ccc(-c2cnnc(N/N=C/c3ccc(O)c(O)c3)n2)cc1,-3,8,48*,2,0,-16
COc1cc2c3nnc(-c4ccccc4)c-3cn(Cc3ccc(F)cc3)c2cc1OC,40,7,5,13,35*,2
O=C(CCc1c[nH]c2ccccc12)N1CCN(c2ccc(O)cc2)CC1,24,21,31*,28,2,0
CC1(OC(=O)C2CCCC2)C(=O)C=C2C=C(c3ccsc3)N(C(CO)CO)C=C2C1=O (stereo unspecified),28,22,x,3,18*,x
CC[C@@]12C(=O)N(c3ccc(OC)cc3)C(=O)N1[C@H](c1ccc(Cl)cc1)[C@@H]1C(=O)N(C3CCCCC3)C(=O)[C@@H]12,x,x,3,x,6,x
C/C(=N\O)C1(C)N(O)C(C)(C)C(c2ccc(F)cc2)=[N+]1[O-] (stereo unspecified),0,3,24,8,1,2
O=C(NCCc1ccccc1)c1ccc2nc(-c3ccco3)c(-c3ccco3)nc2c1,-45,15,-2,2,39*,-4
N#Cc1cc(Oc2cccc3cccnc23)c(-n2nnc3ccccc32)cc1C#N,-62,0,1,-21,21*,9
COc1ccc([C@H]2CC(=O)c3c(O)cc(O)cc3O2)cc1O,1,21,4,1,-1,-10
CCCCn1c(N)c(N(Cc2ccccc2OC)C(=O)COc2ccc(F)cc2Cl)c(=O)[nH]c1=O,x,x,-1,x,-2,x
COc1ccc(/C(C)=N/Nc2cccc(C(=O)O)c2)cc1OC,-2,-3,13,3,10,-3
COC(=O)C(Cc1ccccc1)NC(=O)CNC(=O)c1ccccc1OC (stereo unspecified),x,x,-5,x,0,x
